Source: PubChem
In the library only some 4.3% were active in any assay of this set; here they are far more common.
Dyrk1A ADPGlo = inhibitors of rat Dyrk1A kinase | Q63470 | ADP-Glo luminescence, NFATc1 peptide | inhibition, % at 12.5 µM | hit rate 0.43% among 310,000 | AID 504441; in the data active = inhibition above about 50%
CAL PDZ FP-1 = blocks peptide binding to the human CAL PDZ domain; Q9HD26; purified CAL PDZ, TMR-peptide fluorescence polarization, 1 h; inhibition, % at 24.9 µM; hit rate 0.92% among 300,000; AID 602252;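 active = mean inhibition of at least 30% with at least half of replicates also reaching 30%; inconclusive = no clear call, values can overlap the other calls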
ALR H2O2 inh = inhibitors of human sulfhydryl oxidase ALR; P55789; purified ALR, DTT oxidation, H2O2 HRP-luminol luminescence; inhibition, % (no concentration beside the values); hit rate 3.8% among 290,000;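 active = mean replicate inhibition above about 79%, with every replicate also reaching it, limit read from the data; inconclusive = only one of the two criteria met; inactive = mean below limit and not every replicate reaching it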
Target sequence (P55789 whole entry, looked up): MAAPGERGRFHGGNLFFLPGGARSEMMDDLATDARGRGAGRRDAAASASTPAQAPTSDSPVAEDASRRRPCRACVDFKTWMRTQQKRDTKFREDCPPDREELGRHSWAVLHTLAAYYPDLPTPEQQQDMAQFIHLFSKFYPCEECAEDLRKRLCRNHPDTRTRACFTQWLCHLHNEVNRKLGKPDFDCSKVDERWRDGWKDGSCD
Rtt109 Vps75 = blocks Candida albicans Rtt109/Vps75 acetyltransferase activity. Q5AAJ8. purified Rtt109/Vps75, ThioGlo CoA-SH fluorescence, 4 h. AID 540336. inhibition, % at 34.9 µM. hit rate 0.16% among 330,000;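 active = inhibition of at least 50% in every replicate; inconclusive = best replicate reaches 50% inhibition but some replicates fall short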
Target sequence (Q5AAJ8 whole entry, looked up): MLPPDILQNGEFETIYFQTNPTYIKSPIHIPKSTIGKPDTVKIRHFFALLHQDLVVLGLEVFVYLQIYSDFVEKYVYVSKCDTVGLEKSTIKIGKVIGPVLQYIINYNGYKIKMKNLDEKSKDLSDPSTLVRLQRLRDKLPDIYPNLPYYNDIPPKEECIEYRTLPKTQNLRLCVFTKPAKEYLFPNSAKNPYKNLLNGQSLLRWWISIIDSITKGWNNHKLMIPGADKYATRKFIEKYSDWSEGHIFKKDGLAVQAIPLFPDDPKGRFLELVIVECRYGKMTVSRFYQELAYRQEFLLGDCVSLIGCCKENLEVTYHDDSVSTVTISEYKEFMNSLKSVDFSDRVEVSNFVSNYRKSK
CAL PDZ FP-2 = human CAL PDZ-peptide interaction inhibition; AID 504414; purified CAL PDZ, TMR-peptide fluorescence polarization, 1 h; hit rate 0.02% among 330,000; inhibition, % at 20 µM; Q9HD26;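 active = highest replicate inhibition of at least 40%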
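Assay system – tagged CAL PDZ protein CerCALP, purified · Timing – 1 h at RT · Compound – single point, 20 µM · Measured by – fluorescence polarization from S- and P-plane intensities, G-factor corrected · Evaluation – inhibition from polarization loss · Probe or stimulus – TMR reporter peptide T*-PRC34 · Buffer or medium – pH 7.4 phosphate-saline buffer, reducing agent, detergent, IgG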
Of the large screens only hits and unclear results are named; the others gave an inactive call.

COCCNC(=O)CSCc1cc(C)cc(C)c1	none
COc1cc(/C=N/NC(=O)CCc2ccccc2)ccc1O	ALR H2O2 inh 99.0
CCN(C(=O)COC(=O)COc1ccccc1Cl)c1c(N)n(Cc2ccccc2)c(=O)[nH]c1=O	none
Fc1ccc(-c2nnn(Cc3ccccc3Cl)n2)cc1	none
O=C(Nc1nc(=O)n(C(=O)c2cccc(C(F)(F)F)c2)s1)c1ccccc1	ALR H2O2 inh 97.2
CCOc1ccccc1CNS(=O)(=O)c1ccc2[nH]c(=O)sc2c1	none
COc1ccccc1N1CCN(C(=O)c2ccc3[nH]c(C)c(C)c3c2)CC1	none
CC(C)C(CCN1C(=O)c2ccccc2C1=O)c1ccco1 (stereo not drawn)	ALR H2O2 inh 90
Cc1ccc(NC2=C(NCCO)C(=O)c3ccccc3C2=O)cc1	ALR H2O2 inh 99.6
O=C(O)CC(NC(=O)Cc1ccccc1)c1cc([N+](=O)[O-])ccc1Cl (stereo not drawn)	none
Cc1ccc(CN2CCSc3ccc(C(=O)NCCCN4CCOCC4)cc32)cc1	ALR H2O2 inh 98 (no result: CAL PDZ FP-1)
Cc1ccc(-c2csc(/C(C#N)=C(\O)CN3CCN(C(=O)c4ccco4)CC3)n2)cc1	ALR H2O2 inh 99
O=C(NC1CCCCC1)c1ccc(-c2cccc([N+](=O)[O-])c2)o1	ALR H2O2 inh 94.3
O=c1c2cc(Br)ccc2[nH]c(=S)n1Cc1ccccn1	ALR H2O2 inh 93
Cc1cccc(N2N=C(C(=O)Nc3ccc(Cl)c(S(=O)(=O)N4CCOCC4)c3)CCC2=O)c1	none (no result: CAL PDZ FP-1)
O=C(CCn1c(=O)oc2cc(Cl)ccc21)Nc1ccc(O)cc1	ALR H2O2 inh 97.6
CCOC(=O)c1cc(C)sc1NC(=O)CSC1=NCCS1	none (no result: CAL PDZ FP-1)
Cc1ccc(CN2CCSc3ccc(C(=O)NCc4ccco4)cc32)cc1	none
C=CCN(c1ccccc1)S(=O)(=O)c1cc2c(cc1C)N(C)CCO2	ALR H2O2 inh 97 (no result: CAL PDZ FP-1)
CCc1nc2ccccc2n1CC(O)COCC1CC=CCC1 (stereo not drawn)	CAL PDZ FP-1 43.0
C=CCNC(=O)c1c(O)c2cccc3c2n(c1=O)CCC3	CAL PDZ FP-1 33
COc1cc(/C=N/n2cnnc2)ccc1OC(=O)c1cccnc1	none (no result: ALR H2O2 inh)
CCCN(C(=O)COC(=O)Cn1c(=O)oc2ccccc21)c1c(N)n(Cc2ccccc2)c(=O)[nH]c1=O	none (no result: CAL PDZ FP-1)
O=S(=O)(c1ccc(Cl)nc1)N1CCC(Cc2ccccc2)CC1	ALR H2O2 inh 99.1
Nc1nc(SCc2ccccc2Cl)ns1	none (no result: ALR H2O2 inh)
Cc1c2c(nc3ccccc13)OCC2	none (no result: ALR H2O2 inh)
O=C1COc2ccc(C(=O)NCc3ccco3)cc2N1	Rtt109 Vps75 66.9
CCOC(=O)c1cc(C)n(CCc2ccccc2)c1C	none (no result: CAL PDZ FP-2)
CCOc1ccc(CCNC(=O)CS(=O)(=O)Cc2nc(-c3cccc(OC)c3)oc2C)cc1	none
Cc1c(NC(=O)COc2ccccc2Cl)c(=O)n(-c2ccccc2)n1C	CAL PDZ FP-1 41
CCN(CC)S(=O)(=O)c1cc(NC(=O)C(C)N2CCc3ccccc32)ccc1C (stereo not drawn)	none (no result: Dyrk1A ADPGlo)
CC(C)CN(CC(C)C)c1nnc(N)s1	ALR H2O2 inh 98.8
CC(C)(C)C(=O)C(Cl)C(=O)Nc1ccccc1 (stereo not drawn)	none (no result: Dyrk1A ADPGlo)
COc1ccc(NC(=O)CSc2nc3sc(C)cc3c(=O)n2C)cc1	none
O=C(CN1C(=O)S/C(=C\C=C\c2ccccc2)C1=O)Nc1cccc(O)c1	none
COc1ccc(C(=O)Nn2c(CCC(=O)O)ccc2-c2ccc(C)cc2)cc1OC	none (no result: CAL PDZ FP-2)
O=c1c2cc(Br)ccc2[nH]c(=S)n1Cc1ccccc1	none (no result: Dyrk1A ADPGlo, CAL PDZ FP-1, ALR H2O2 inh)
Cc1cccc(OCC(=O)Nc2cccc(O)c2)c1	none
O=C(Nc1ccsc1C(=O)O)c1ccc(Cl)cc1	ALR H2O2 inh 97
CCc1c(O)nc(SCC(=O)Nc2ccc(OC)cc2)n(C2CCCCC2)c1=O	ALR H2O2 inh 98.6
O=C(O)/C(=C\c1ccc(Cl)cc1)c1ccc(S(=O)(=O)N2CCCC2)s1	ALR H2O2 inh 97.6 (no result: Dyrk1A ADPGlo)
Cc1ccc(S(=O)(=O)/N=C(/Nc2ccc3[nH]c(=O)[nH]c3c2)c2ccc(F)cc2)cc1	none
O=C(N/N=C/c1c[nH]c2ccccc12)c1ccncc1	none
O=C(CNc1ccccc1)N/N=C/c1c[nH]c2ccccc12	ALR H2O2 inh 89
Cc1cc2c(=O)n(C)c(SCC(=O)Nc3cccc(O)c3)nc2s1	ALR H2O2 inh 99
O=S(=O)(c1ccc(Cl)cc1)N1CCSC1c1ccco1 (stereo not drawn)	CAL PDZ FP-1 164
CC(C)NC(=O)c1nn2c(C(F)(F)F)cc(-c3ccco3)nc2c1Cl	ALR H2O2 inh 86
COc1ccc(/C(C)=N/NC(=O)c2ccc(CSc3nncn3C)cc2)cc1	none
CC(Oc1ccc(Cl)cc1Cl)C(=O)Nc1cccc(O)c1 (stereo not drawn)	none
c1ccc2c(c1)CC(N1CCCCC1)c1ccccc1N2 (stereo not drawn)	ALR H2O2 inh 85
O=C(CCCn1c(=S)[nH]c2ccc(Br)cc2c1=O)N1CCN(c2ccccn2)CC1	ALR H2O2 inh 92 (no result: CAL PDZ FP-1)
COc1ccc(C(CNC(=O)c2ccc(NS(=O)(=O)c3ccc(F)c(C)c3)cc2)N2CCCC2)cc1 (stereo not drawn)	CAL PDZ FP-1 55.4 (no result: ALR H2O2 inh)
COC(=O)c1ccccc1NC(=O)c1cccnc1	none (no result: CAL PDZ FP-1)
Cc1ccc(NC2CCCN(C(=O)CCn3nccc3C)C2)cc1C (stereo not drawn)	ALR H2O2 inh 99.4
Cc1cccc(-c2nc3ccccc3c3nncn23)c1	Dyrk1A ADPGlo 58 (no result: CAL PDZ FP-1)
Cc1cc(C(=O)CCl)c(C)n1CCc1ccccc1	ALR H2O2 inh 96.1 (no result: Dyrk1A ADPGlo, CAL PDZ FP-1, Rtt109 Vps75, CAL PDZ FP-2)
O=C1c2ccccc2NC(c2ccccc2)N1/N=C/c1ccccc1 (stereo not drawn)	none
Cc1ccc(C(C[N+](=O)[O-])c2c(-c3ccccc3O)[nH][nH]c2=O)cc1 (stereo not drawn)	ALR H2O2 inh 86.0
Cc1cc(C(=O)CSc2nncs2)c(C)n1Cc1ccco1	none (no result: CAL PDZ FP-1)
O=c1c2ccccc2c(/C=N/n2cnnc2)c(O)n1-c1ccccc1	none
COc1ccc2nc(SCC(=O)Nc3nccs3)[nH]c2c1	none
COc1cccc(NC(=O)c2c([N+](=O)[O-])cnn2C)c1	ALR H2O2 inh 96
O=C(NC1CCCC1)c1ccc2c(c1)N(Cc1ccccc1)CCS2	none
COc1ccc(OC)c(NC(=O)CN(C)CC(=O)Nc2ccccc2Br)c1	none
Cc1noc(NS(=O)(=O)c2ccc(NC(=O)/C=C/c3ccc(C(C)C)cc3)cc2)c1C	none
O=C(NCCN1CCNC1=O)C1CCC(=O)N(Cc2cccc(C(F)(F)F)c2)C1 (stereo not drawn)	none
COCCCn1c(=O)c2ccccc2n(Cc2cc(C(=O)OC)ccc2OC)c1=O	none
Cc1cc(NC(=O)CSc2nc(C)c(C)c(=O)[nH]2)no1	none
CCN1CCN(C(c2cc(OC)ccc2OC)c2nnnn2Cc2ccccc2)CC1 (stereo not drawn)	CAL PDZ FP-1 53.9
O=C(Nc1cccc([N+](=O)[O-])c1)C1CCN(C(=O)Cc2ccccc2)CC1	none
O=C(CCn1cnnn1)N1CCCC(Nc2ccc(F)cc2)C1 (stereo not drawn)	ALR H2O2 inh 98.3
Cn1nnnc1SCc1ccc(C(=O)Nc2nccs2)cc1	ALR H2O2 inh 99 (no result: CAL PDZ FP-1)
COc1cc2c(cc1NC(=O)CSc1cccc[n+]1[O-])oc1ccccc12	ALR H2O2 inh 96
c1ccc(-c2nc(CSc3nnc(-c4cccs4)o3)cs2)cc1	ALR H2O2 inh 98.0
CN(C)c1ccc(Nc2cc(Cl)ncn2)cc1	ALR H2O2 inh 99
O=C(CCC(=O)c1ccccc1)Nc1ccccc1OC(F)F	CAL PDZ FP-1 32.5
